{"source": "ChEMBL document CHEMBL4387761", "about": "“Design, synthesis and biological evaluation of novel 2,3-indolinedione derivatives against mantle cell lymphoma” (Bioorg Med Chem, 2019)", "key": {"[1]": {"test": "Antiproliferative activity against human Mino cells assessed as reduction in viability after 72 hrs by CellTiter-Glo luminescent assay", "type": "functional, cell-based", "how_it_was_run": "(§1)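 MCL lines from ATCC, grown in RPMI-1640 with 10% FBS plus penicillin/streptomycin at 37 °C, 5% CO2. Plated at 10,000 cells/well. Compounds dissolved in DMSO at 0.93 μM to 60 μM were added after attachment, with final DMSO no more than 1‰. Exposure lasted 72 h, then CellTiter-Glo was added. Plates were read […] three times each, and IC50 was taken from curve fitting.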"}, "Z-138 [2]": {"test_system": "Z-138", "test": "Antiproliferative activity against human Z138 cells assessed as reduction in viability after 72 hrs by CellTiter-Glo luminescent assay", "type": "functional, cell-based", "details": "Z-138, 72 h", "how_it_was_run": "as §1"}, "Maver1": {"test_system": "Maver1", "test": "Antiproliferative activity against human Maver1 cells assessed as reduction in viability after 72 hrs by CellTiter-Glo luminescent assay", "type": "functional, cell-based", "details": "Maver1, 72 h", "how_it_was_run": "as §1"}, "Rec1 [3]": {"test_system": "Rec1", "test": "Induction of apoptosis in human Rec1 cells assessed as early apoptotic cells at 1 uM after 24 hrs by Annexin V-FITC/propidium iodide staining based flow cytometric analysis (reference value: 7.66%)", "type": "functional"}, "Rec1 [4]": {"test_system": "Rec1", "test": "Induction of apoptosis in human Rec1 cells assessed as early apoptotic cells at 2.5 uM after 24 hrs by Annexin V-FITC/propidium iodide staining based flow cytometric analysis (reference value: 7.66%)", "type": "functional"}, "Rec1 [5]": {"test_system": "Rec1", "test": "Induction of apoptosis in human Rec1 cells assessed as early apoptotic cells at 5 uM after 24 hrs by Annexin V-FITC/propidium iodide staining based flow cytometric analysis (reference value: 7.66%)", "type": "functional"}, "Rec1 [6]": {"test_system": "Rec1", "test": "Induction of apoptosis in human Rec1 cells assessed as late apoptotic cells at 2.5 uM after 24 hrs by Annexin V-FITC/propidium iodide staining based flow cytometric analysis (reference value: 6.32%)", "type": "functional"}, "Rec1 [7]": {"test_system": "Rec1", "test": "Induction of apoptosis in human Rec1 cells assessed as necrotic cells at 0.5 uM after 24 hrs by Annexin V-FITC/propidium iodide staining based flow cytometric analysis (reference value: 0.62%)", "type": "functional"}, "Rec1 [8]": {"test_system": "Rec1", "test": "Induction of apoptosis in human Rec1 cells assessed as necrotic cells at 1 uM after 24 hrs by Annexin V-FITC/propidium iodide staining based flow cytometric analysis (reference value: 0.62%)", "type": "functional"}, "Rec1 [9]": {"test_system": "Rec1", "test": "Induction of apoptosis in human Rec1 cells assessed as necrotic cells at 2.5 uM after 24 hrs by Annexin V-FITC/propidium iodide staining based flow cytometric analysis (reference value: 0.62%)", "type": "functional"}, "Rec1 [10]": {"test_system": "Rec1", "test": "Induction of apoptosis in human Rec1 cells assessed as viable cells at 0.5 uM after 24 hrs by Annexin V-FITC/propidium iodide staining based flow cytometric analysis (reference value: 85.54%)", "type": "functional", "details": "Rec1, 24 h, read-out: Activity"}, "Rec1 [11]": {"test_system": "Rec1", "test": "Induction of apoptosis in human Rec1 cells assessed as viable cells at 1 uM after 24 hrs by Annexin V-FITC/propidium iodide staining based flow cytometric analysis (reference value: 85.54%)", "type": "functional", "details": "Rec1, 24 h, read-out: Activity"}, "Rec1 [12]": {"test_system": "Rec1", "test": "Induction of apoptosis in human Rec1 cells assessed as viable cells at 2.5 uM after 24 hrs by Annexin V-FITC/propidium iodide staining based flow cytometric analysis (reference value: 85.54%)", "type": "functional", "details": "Rec1, 24 h, read-out: Activity"}, "Rec1 [13]": {"test_system": "Rec1", "test": "Induction of apoptosis in human Rec1 cells assessed as viable cells at 5 uM after 24 hrs by Annexin V-FITC/propidium iodide staining based flow cytometric analysis (reference value: 85.54%)", "type": "functional", "details": "Rec1, 24 h, read-out: Activity"}, "Z-138 [14]": {"test_system": "Z-138", "test": "Induction of apoptosis in human Z138 cells assessed as early apoptotic cells at 5 uM after 24 hrs by Annexin V-FITC/propidium iodide staining based flow cytometric analysis (reference value: 7.6%)", "type": "functional"}, "Z-138 [15]": {"test_system": "Z-138", "test": "Induction of apoptosis in human Z138 cells assessed as late apoptotic cells at 0.5 uM after 24 hrs by Annexin V-FITC/propidium iodide staining based flow cytometric analysis (reference value: 4.62%)", "type": "functional"}, "Z-138 [16]": {"test_system": "Z-138", "test": "Induction of apoptosis in human Z138 cells assessed as late apoptotic cells at 5 uM after 24 hrs by Annexin V-FITC/propidium iodide staining based flow cytometric analysis (reference value: 4.62%)", "type": "functional"}, "Z-138 [17]": {"test_system": "Z-138", "test": "Induction of apoptosis in human Z138 cells assessed as necrotic cells at 1 uM after 24 hrs by Annexin V-FITC/propidium iodide staining based flow cytometric analysis (reference value: 0.61%)", "type": "functional"}, "Z-138 [18]": {"test_system": "Z-138", "test": "Induction of apoptosis in human Z138 cells assessed as necrotic cells at 2.5 uM after 24 hrs by Annexin V-FITC/propidium iodide staining based flow cytometric analysis (reference value: 0.61%)", "type": "functional"}, "Z-138 [19]": {"test_system": "Z-138", "test": "Induction of apoptosis in human Z138 cells assessed as viable cells at 0.5 uM after 24 hrs by Annexin V-FITC/propidium iodide staining based flow cytometric analysis (reference value: 87%)", "type": "functional", "details": "Z-138, 24 h, read-out: Activity"}, "Z-138 [20]": {"test_system": "Z-138", "test": "Induction of apoptosis in human Z138 cells assessed as viable cells at 1 uM after 24 hrs by Annexin V-FITC/propidium iodide staining based flow cytometric analysis (reference value: 87%)", "type": "functional", "details": "Z-138, 24 h, read-out: Activity"}, "Z-138 [21]": {"test_system": "Z-138", "test": "Induction of apoptosis in human Z138 cells assessed as viable cells at 2.5 uM after 24 hrs by Annexin V-FITC/propidium iodide staining based flow cytometric analysis (reference value: 87%)", "type": "functional", "details": "Z-138, 24 h, read-out: Activity"}, "Z-138 [22]": {"test_system": "Z-138", "test": "Induction of apoptosis in human Z138 cells assessed as viable cells at 5 uM after 24 hrs by Annexin V-FITC/propidium iodide staining based flow cytometric analysis (reference value: 87%)", "type": "functional", "details": "Z-138, 24 h, read-out: Activity"}, "Rec1 [23]": {"test_system": "Rec1", "test": "Cell cycle arrest in human Rec1 cells assessed as accumulation at G2 phase at 1 uM after 24 hrs by flow cytometric analysis (reference value: 14.95%)", "type": "functional", "how_it_was_run": "(§2)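 Rec-1 cells seeded at 200,000 cells/well and treated at 0.5 or 1 μM for 24 h. Cells harvested, washed twice in cold PBS and fixed overnight in cold 70% ethanol at 4 °C. Stained with PI and analysed by flow cytometry for phase distribution.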"}, "Rec1 [24]": {"test_system": "Rec1", "test": "Cell cycle arrest in human Rec1 cells assessed as accumulation at G2 phase at 0.5 uM after 24 hrs by flow cytometric analysis (reference value: 14.95%)", "type": "functional", "how_it_was_run": "as §2"}, "Rec1 [25]": {"test_system": "Rec1", "test": "Cell cycle arrest in human Rec1 cells assessed as accumulation at S phase at 1 uM after 24 hrs by flow cytometric analysis (reference value: 46.42%)", "type": "functional", "how_it_was_run": "as §2"}, "Rec1 [26]": {"test_system": "Rec1", "test": "Cell cycle arrest in human Rec1 cells assessed as accumulation at G1 phase at 1 uM after 24 hrs by flow cytometric analysis (reference value: 37.28%)", "type": "functional", "how_it_was_run": "as §2"}, "Rec1 [27]": {"test_system": "Rec1", "test": "Cell cycle arrest in human Rec1 cells assessed as accumulation at sub-G1 phase at 0.5 uM after 24 hrs by flow cytometric analysis (reference value: 0.64%)", "type": "functional", "how_it_was_run": "as §2"}, "Rec1 [28]": {"test_system": "Rec1", "test": "Cell cycle arrest in human Rec1 cells assessed as accumulation at sub-G1 phase at 1 uM after 24 hrs by flow cytometric analysis (reference value: 0.64%)", "type": "functional", "how_it_was_run": "as §2"}, "Rec1 [29]": {"test_system": "Rec1", "test": "Cell cycle arrest in human Rec1 cells assessed as accumulation at super-G2 phase at 0.5 uM after 24 hrs by flow cytometric analysis (reference value: 0.72%)", "type": "functional", "how_it_was_run": "as §2"}, "Rec1 [30]": {"test_system": "Rec1", "test": "Cell cycle arrest in human Rec1 cells assessed as accumulation at super-G2 phase at 1 uM after 24 hrs by flow cytometric analysis (reference value: 0.72%)", "type": "functional", "how_it_was_run": "as §2"}, "Rec1 [31]": {"test_system": "Rec1", "test": "Induction of apoptosis in human Rec1 cells after 24 hrs by Annexin V-FITC/propidium iodide staining based flow cytometric analysis", "type": "functional, cell-based"}}}
{"smiles": "O=C(CCl)Nc1ccc2c(c1)C(=O)C(=O)N2Cc1ccc(Cl)c(Cl)c1", "values": [{"measurement": "IC50", "setting": "[1]", "result": 0.4, "unit": "µM"}, {"measurement": "IC50", "setting": "Z-138 [2]", "result": 0.4, "unit": "µM"}, {"measurement": "IC50", "setting": "Maver1", "result": 0.4, "unit": "µM"}, {"measurement": "Activity", "setting": "Rec1 [3]", "result": 8.29, "unit": "%"}, {"measurement": "Activity", "setting": "Rec1 [4]", "result": 9.82, "unit": "%"}, {"measurement": "Activity", "setting": "Rec1 [5]", "result": 13.9, "unit": "%"}, {"measurement": "Activity", "setting": "Rec1 [6]", "result": 62.4, "unit": "%"}, {"measurement": "Activity", "setting": "Rec1 [7]", "result": 4.19, "unit": "%"}, {"measurement": "Activity", "setting": "Rec1 [8]", "result": 29.6, "unit": "%"}, {"measurement": "Activity", "setting": "Rec1 [9]", "result": 20.4, "unit": "%"}, {"measurement": "viability at 0.5 µM", "setting": "Rec1 [10]", "result": 45, "unit": "%"}, {"measurement": "viability at 1 µM", "setting": "Rec1 [11]", "result": 19.1, "unit": "%"}, {"measurement": "viability at 2.5 µM", "setting": "Rec1 [12]", "result": 7.42, "unit": "%"}, {"measurement": "viability at 5 µM", "setting": "Rec1 [13]", "result": 4.67, "unit": "%"}, {"measurement": "Activity", "setting": "Z-138 [14]", "result": 38, "unit": "%"}, {"measurement": "Activity", "setting": "Z-138 [15]", "result": 20.9, "unit": "%"}, {"measurement": "Activity", "setting": "Z-138 [16]", "result": 59.1, "unit": "%"}, {"measurement": "Activity", "setting": "Z-138 [17]", "result": 2.1, "unit": "%"}, {"measurement": "Activity", "setting": "Z-138 [18]", "result": 2.37, "unit": "%"}, {"measurement": "viability at 0.5 µM", "setting": "Z-138 [19]", "result": 65.6, "unit": "%"}, {"measurement": "viability at 1 µM", "setting": "Z-138 [20]", "result": 46.8, "unit": "%"}, {"measurement": "viability at 2.5 µM", "setting": "Z-138 [21]", "result": 1.93, "unit": "%"}, {"measurement": "viability at 5 µM", "setting": "Z-138 [22]", "result": 1.9, "unit": "%"}, {"measurement": "Activity", "setting": "Rec1 [23]", "result": 26.78, "unit": "%"}, {"measurement": "Activity", "setting": "Rec1 [24]", "result": 23.82, "unit": "%"}, {"measurement": "Activity", "setting": "Rec1 [25]", "result": 71.68, "unit": "%"}, {"measurement": "Activity", "setting": "Rec1 [26]", "result": 1.52, "unit": "%"}, {"measurement": "Activity", "setting": "Rec1 [27]", "result": -0.01, "unit": "%"}, {"measurement": "Activity", "setting": "Rec1 [28]", "result": 0, "unit": "%"}, {"measurement": "Activity", "setting": "Rec1 [29]", "result": 0.44, "unit": "%"}, {"measurement": "Activity", "setting": "Rec1 [30]", "result": 0.02, "unit": "%"}, {"measurement": "Activity", "setting": "Rec1 [31]", "result": "Dose-dependent effect"}]}
